Activity calls are given as the source filed them. The calls are words filed in the database; no cut-off is given here.
Key:
Spinacia oleracea [1] = test: Effect on photosystem 2 interaction site in spinach thylakoid membrane assessed as chlorophil-a fluorescence parameter at 10 uM; format: cell membranes
Spinacia oleracea [2] = test: (§1) Inhibition of photosynthetic phosphorylation from water to methyl viologen in spinach leaves chloroplast; format: functional
Outline: (§2)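 Isolated spinach chloroplasts (20 μg Chl/mL) osmotically ruptured in 100 mM sorbitol, 10 mM KCl, 5 mM MgCl₂, 0.001 M Na⁺-tricine, with 1 mM ADP, 3 mM Pi and 0.05 mM MV. ATP formed was calculated from light-driven alkalization, back-titrated with HCl. I50 read from concentration-response plots; average of three replicates.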

Spinacia oleracea [3] = test: Effect on uncoupled photosystem 2 in spinach chloroplast assessed as inhibition of electron transport rate of water to 2,6-dicholorophenol indophenol at 200 uM relative to control; set-up: scale not given: the % may be the effect or the level left
Outline: (§3)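 Uncoupled PSII water→DCPIP followed as DCPIP-supported O₂ evolution, measured polarographically. Basal medium used 300 μM K₃[Fe(CN)₆] in place of MV, with 1 μM DBMIB, 50 μM DCPIP and 6 mM NH₄Cl. Run at 20 °C; % of control; average of three replicates.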

Spinacia oleracea [4] = test: Effect on uncoupled photosystem 2 in spinach chloroplast assessed as inhibition of electron transport rate of water to sodium silicomolybdate at 200 uM relative to control; set-up: scale not given: the % may be the effect or the level left
Outline: (§4)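 PSII water→silicomolybdate measured in the uncoupled electron flow mixture without MV, plus 200 μM SiMo and 10 μM DCMU. Run at 20 °C with a chloroplast-only blank. Activity given as % of control; average of three replicates.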

Spinacia oleracea [5] = test: Effect on ATP synthesis in spinach leaves chloroplast assessed as blockade of uncoupled electron transport at 300 uM; format: functional
Outline: (§5)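 Uncoupled electron transport measured in basal medium with 6 mM NH₄Cl as uncoupler. Actinic light came from a projector lamp through a 5 cm 1% CuSO₄ filter for 2 min. Chloroplasts at 20 μg Chl/mL, 20 °C, blank with chloroplasts alone. Activity given as % of control.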

Spinacia oleracea [6] = test: Effect on uncoupled photosystem 2 in spinach chloroplast assessed as inhibition of electron transport rate of water to 2,6-dicholorophenol indophenol at 300 uM relative to control; set-up: scale not given: the % may be the effect or the level left; outline: as §3
Spinacia oleracea [7] = test: Effect on ATP synthesis in spinach leaves chloroplast assessed as blockade of phosphorylating electron transport at 50 uM; format: functional
Outline: (§6)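 Photophosphorylating noncyclic electron transport run as the basal assay (chloroplasts 20 μg Chl/mL, 1 min light, MV acceptor) with 1 mM ADP and 3 mM Pi added. Temperature 20 °C with a chloroplast-only blank. Activity expressed as % of control.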

Spinacia oleracea [8] = test: Effect on uncoupled photosystem 1 in spinach chloroplast assessed as inhibition of electron transport rate of tetramethyl-p-benzohydroquinone to methyl viologen at 50 uM relative to control; set-up: scale not given: the % may be the effect or the level left
Outline: (§7)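 Uncoupled PSI flow TMQH₂→MV monitored polarographically at 20 °C in 3 mL basal electron medium. Additions were 100 μM TMQH₂/300 μM ascorbate, 10 μM DCMU and 6 mM NH₄Cl. Blank with chloroplasts alone; values as % of control; average of three replicates.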

Spinacia oleracea [9] = test: Inhibition of H+ATPase activity in spinach thylakoid membranes at 300 uM; format: cell membranes
Outline: (§8)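 Thylakoid membrane-bound Mg²⁺-ATPase measured during ATP hydrolysis. Released inorganic phosphate determined colorimetrically.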

Spinacia oleracea [10] = test: Inhibition of light activated thylakoid membrane bound Mg+ATPase activity in spinach leaves at 200 uM relative to control; conditions: values are per cent of control; outline: as §8
Spinacia oleracea [11] = test: Effect on uncoupled photosystem 1 in spinach chloroplast assessed as inhibition of electron transport rate of 2,6-dichlorophenol indophenol to methyl viologen at 50 uM relative to control; set-up: scale not given: the % may be the effect or the level left
Outline: (§9)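 Uncoupled PSI flow measured polarographically in 3 mL basal uncoupled medium. Donor was 100 μM DCPIP reduced by 300 μM sodium ascorbate, with 10 μM DCMU to block PSII, 6 mM NH₄Cl and 0.05 mM MV as acceptor. Run at 20 °C; % of control; average of three replicates.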

Spinacia oleracea [12] = test: Inhibition of light activated thylakoid membrane bound Mg+ATPase activity in spinach leaves at 100 uM relative to control; conditions: values are per cent of control; outline: as §8
Spinacia oleracea [13] = test: Effect on uncoupled photosystem 2 in spinach chloroplast assessed as inhibition of electron transport rate of water to 2,6-dicholorophenol indophenol at 100 uM relative to control; set-up: scale not given: the % may be the effect or the level left; outline: as §3
Spinacia oleracea [14] = test: Effect on ATP synthesis in spinach leaves chloroplast assessed as blockade of basal electron transport at 50 uM; format: functional
Outline: (§10)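 Spinach chloroplasts at 20 μg chlorophyll/mL, illuminated 1 min in basal electron transport medium (3 mL) with 0.05 mM MV as electron acceptor. Run at 20 °C with a chloroplast-only blank. Rates are in μequiv e⁻ h⁻¹ mg⁻¹ Chl; 100% is the control activity.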

Spinacia oleracea [15] = test: Effect on uncoupled photosystem 1 in spinach chloroplast assessed as inhibition of electron transport rate of 2,6-dichlorophenol indophenol to methyl viologen at 200 uM relative to control; set-up: scale not given: the % may be the effect or the level left; outline: as §9
Spinacia oleracea [16] = test: Effect on uncoupled photosystem 2 in spinach chloroplast assessed as inhibition of electron transport rate of water to sodium silicomolybdate at 50 uM relative to control; set-up: scale not given: the % may be the effect or the level left; outline: as §4
Spinacia oleracea [17] = test: Effect on photosystem 2 interaction site in spinach thylakoid membrane assessed as chlorophil-a fluorescence parameter at 150 uM; format: cell membranes
Outline: (§11)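 Freshly lysed spinach chloroplasts (20 μg Chl mL⁻¹) in the basal noncyclic electron transport medium were incubated with the compound for 5 min in the dark at room temperature. Rapid polyphasic Chl a fluorescence of PSII was then recorded at room temperature using a 2 s saturating pulse (2500 μmol […] s⁻¹, 650 nm LEDs). F0, Fm, Fv/Fm and area were read.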

Spinacia oleracea [18] = test: Residual light activated thylakoid membrane bound Mg+ATPase activity in spinach leaves at 300 uM relative to control
Spinacia oleracea [19] = test: Effect on ATP synthesis in spinach leaves chloroplast assessed as blockade of uncoupled electron transport at 50 uM; format: functional; outline: as §5
Spinacia oleracea [20] = test: Effect on uncoupled photosystem 2 in spinach chloroplast assessed as inhibition of electron transport rate of water to sodium silicomolybdate at 100 uM relative to control; set-up: scale not given: the % may be the effect or the level left; outline: as §4
[21] = as §1; format: functional, Spinacia oleracea; conditions: read-out: I50; outline: as §2
Spinacia oleracea [22] = test: Effect on photosystem 2 interaction site in spinach thylakoid membrane assessed as chlorophil-a fluorescence parameter at 600 uM; format: cell membranes; outline: as §11
Spinacia oleracea [23] = test: Effect on uncoupled photosystem 2 in spinach chloroplast assessed as inhibition of electron transport rate of water to sodium silicomolybdate at 300 uM relative to control; set-up: scale not given: the % may be the effect or the level left; outline: as §4
Spinacia oleracea [24] = test: Effect on uncoupled photosystem 1 in spinach chloroplast assessed as inhibition of electron transport rate of 2,6-dichlorophenol indophenol to methyl viologen at 100 uM relative to control; set-up: scale not given: the % may be the effect or the level left; outline: as §9
Spinacia oleracea [25] = test: Effect on uncoupled photosystem 2 in spinach chloroplast assessed as inhibition of electron transport rate of water to 2,6-dicholorophenol indophenol at 50 uM relative to control; set-up: scale not given: the % may be the effect or the level left; outline: as §3
Spinacia oleracea [26] = test: Effect on uncoupled photosystem 1 in spinach chloroplast assessed as inhibition of electron transport rate of tetramethyl-p-benzohydroquinone to methyl viologen at 200 uM relative to control; set-up: scale not given: the % may be the effect or the level left; outline: as §7
Spinacia oleracea [27] = test: Effect on uncoupled photosystem 1 in spinach chloroplast assessed as inhibition of electron transport rate of tetramethyl-p-benzohydroquinone to methyl viologen at 100 uM relative to control; set-up: scale not given: the % may be the effect or the level left; outline: as §7
Spinacia oleracea [28] = test: Effect on uncoupled photosystem 1 in spinach chloroplast assessed as inhibition of electron transport rate of tetramethyl-p-benzohydroquinone to methyl viologen at 300 uM relative to control; set-up: scale not given: the % may be the effect or the level left; outline: as §7
Spinacia oleracea [29] = test: Effect on ATP synthesis in spinach leaves chloroplast assessed as blockade of basal electron transport at 300 uM; format: functional; outline: as §10
Spinacia oleracea [30] = test: Effect on ATP synthesis in spinach leaves chloroplast assessed as blockade of phosphorylating electron transport at 300 uM; format: functional; outline: as §6
Spinacia oleracea [31] = test: Effect on photosystem 2 interaction site in spinach thylakoid membrane assessed as chlorophil-a fluorescence parameter at 300 uM; format: cell membranes; outline: as §11
Spinacia oleracea [32] = test: Effect on uncoupled photosystem 1 in spinach chloroplast assessed as inhibition of electron transport rate of 2,6-dichlorophenol indophenol to methyl viologen at 300 uM relative to control; set-up: scale not given: the % may be the effect or the level left; outline: as §9

With CN(C)C(=O)Nc1ccc(Cl)c(Cl)c1 as the molecule, how does the Flu intensity (Spinacia oleracea [1]) read?
The Flu intensity was 1200.

Which Activity (Spinacia oleracea [2]) does the source give for CC(=O)O[C@H]1CC[C@](C)(O)[C@]23OC(C)(C)[C@H]([C@H](OC(=O)/C=C/c4ccccc4)[C@H](OC(=O)c4ccccc4)[C@]12C)[C@H]3OC(C)=O here?
The Activity was “inactive”.

For CC(=O)O[C@H]1CC[C@](C)(O)[C@]23OC(C)(C)[C@H]([C@H](OC(=O)/C=C/c4ccccc4)[C@H](OC(=O)c4ccccc4)[C@]12C)[C@H]3O, which Activity (Spinacia oleracea [3]) is on record?
Its Activity is 71%.

And the Activity (Spinacia oleracea [4])?
Its Activity is 21%.

What about the inhibition (Spinacia oleracea [5]) of the same molecule?
Its inhibition is 52%.

What about the Activity (Spinacia oleracea [6]) of the same molecule?
Its Activity is 64%.

What about the inhibition (Spinacia oleracea [7]) of the same molecule?
The inhibition was 79%.

And the Activity (Spinacia oleracea [8])?
The Activity was 115%.

And the inhibition (Spinacia oleracea [9])?
The inhibition was 13%.

And the residual activity (Spinacia oleracea [10])?
Its residual activity is 89%.

What about the Activity (Spinacia oleracea [11]) of the same molecule?
The Activity was 106%.

What about the residual activity (Spinacia oleracea [12]) of the same molecule?
Its residual activity is 91%.

And the Activity (Spinacia oleracea [13])?
The Activity was 80%.

And the inhibition (Spinacia oleracea [14])?
Its inhibition is 83%.

What about the Activity (Spinacia oleracea [15]) of the same molecule?
Its Activity is 100%.

What about the Activity (Spinacia oleracea [16]) of the same molecule?
The Activity was 32%.

What about the Flu intensity (Spinacia oleracea [17]) of the same molecule?
Its Flu intensity is 1220.

And the residual activity (Spinacia oleracea [18])?
Its residual activity is 87%.

What about the inhibition (Spinacia oleracea [19]) of the same molecule?
The inhibition was 26%.

What about the Activity (Spinacia oleracea [20]) of the same molecule?
The Activity was 32%.

And the IC50 [21]?
The IC50 was 25 µM.

And the Flu intensity (Spinacia oleracea [22])?
The Flu intensity was 875.

And the Activity (Spinacia oleracea [23])?
Its Activity is 11%.

What about the Activity (Spinacia oleracea [24]) of the same molecule?
The Activity was 100%.

What about the Activity (Spinacia oleracea [25]) of the same molecule?
Its Activity is 93%.

And the Activity (Spinacia oleracea [26])?
The Activity was 120%.

What about the Activity (Spinacia oleracea [27]) of the same molecule?
Its Activity is 129%.

And the Activity (Spinacia oleracea [28])?
Its Activity is 131%.

What about the inhibition (Spinacia oleracea [29]) of the same molecule?
Its inhibition is 32%.

And the inhibition (Spinacia oleracea [30])?
The inhibition was 68%.

And the Flu intensity (Spinacia oleracea [31])?
Its Flu intensity is 1260.

And the Activity (Spinacia oleracea [32])?
The Activity was 100%.

With CC(=O)O[C@H]1CC[C@@H](C)[C@]23OC(C)(C)[C@H]([C@H](OC(=O)/C=C/c4ccccc4)[C@H](OC(=O)c4ccccc4)[C@]12C)[C@H]3O as the molecule, how does the IC50 [21] read?
Its IC50 is 44 µM.

— ChEMBL document CHEMBL1155840, “Sesquiterpenes from Celastrus vulcanicola as photosynthetic inhibitors” (J Nat Prod, 2008)
